Rows were chosen to be rich in hits. Some 2.4% of all compounds tested hit in one or more screens of this group.
miR122 inh: blocks miR-122 activity in Huh7 sensor cells. activation (reporter increase), % at 12.5 µM. 340,000 compounds, 0.3% hits. AID 602342. Huh7 miR-122 Renilla luciferase sensor, 48 h; neutral wells = 0, positive control = 100;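 active means mean replicate activation score at least 90 and every replicate individually at or above 90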;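 further: higher luciferase means less miR-122 activity so hits act as miR-122 inhibitors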
Cneo AK release: causes C. neoformans cell lysis. lysis activity, % at 15 µM. 360,000 compounds, 0.2% hits. adenylate kinase release luminescence, 4 h; normalised: neutral wells 0, clomiphene wells 100;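 active means mean lysis activity across replicates of at least 80%, whatever share of replicates individually reach that level; inactive means mean lysis activity below 80%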
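read-out = cell lysis signal | test system = log-phase Cryptococcus neoformans yeast cells | input = cells at 5 × 10^6 per mL | medium = fresh YPD growth medium | signal = luminescent adenylate kinase detection reagent | timing = 4 h at 37 °C static, read 1 h later | dosing = single dose | controls = Clomiphene as positive lysis control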
Rtt109 HAT inh: blocks Candida albicans Rtt109/Vps75 acetyltransferase activity. Q5AAJ8. purified Rtt109/Vps75, ThioGlo CoA-SH fluorescence, 4 h. inhibition, % at 34.9 µM. 330,000 compounds, 0.16% hits;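 active means inhibition of at least 50% in every replicate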
dFosB act: enhances mouse delta FosB homodimer DNA binding; activation, % at 25 µM; P13346; AID 493131; 340,000 compounds, 0.99% hits; purified delta FosB, TAMRA-CDK5 oligo fluorescence polarization; percent of positive-control signal above neutral wells;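 active means mean activation above about 17%, with every replicate also reaching it, limit read from the data, passing the limit was not always enough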
Target sequence (P13346 whole entry, looked up): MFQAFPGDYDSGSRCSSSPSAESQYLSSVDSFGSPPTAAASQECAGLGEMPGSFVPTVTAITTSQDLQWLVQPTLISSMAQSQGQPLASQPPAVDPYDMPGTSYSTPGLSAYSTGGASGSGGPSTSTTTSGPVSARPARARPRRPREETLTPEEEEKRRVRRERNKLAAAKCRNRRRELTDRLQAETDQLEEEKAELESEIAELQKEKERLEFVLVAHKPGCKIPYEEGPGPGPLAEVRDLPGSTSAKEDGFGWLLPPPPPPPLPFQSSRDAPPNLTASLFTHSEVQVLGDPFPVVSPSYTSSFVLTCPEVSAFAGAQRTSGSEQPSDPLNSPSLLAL
GSIS activator: primary screen for activators of insulin secretion dependent on glucose, INS-1E cells, GLuc reporter luminescence. 370,000 compounds, 0.61% hits. activation, % at 16.6 µM. INS-1E GLuc reporter insulin secretion, 2-3 h;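 active means lowest replicate activation of at least 40%, so every replicate reaches that level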
Env fusion inh: blocks HIV Env-driven cell-cell fusion; 360,000 compounds, 1.1% hits; HeLa-JRFL Env/CEM21 cell fusion, luciferase; inhibition, % at 12.3 µM;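 active means mean replicate inhibition score of at least 50 and every replicate individually at or above 50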
A number is an active result; i = inactive; ? = inconclusive; nt = no result given; [ ] = another dose, or the depositor's remark.

SMILES	miR122 inh	Cneo AK release	Rtt109 HAT inh	dFosB act	GSIS activator	Env fusion inh
C[C@H](C(=O)N(C)C[C@@H]1OCc2ccccc2-c2c(n(C)c3ccccc23)C(=O)N([C@@H](C)CO)C[C@H]1C)c1ccccc1	nt	nt	nt	nt	i	67[16.7 µM]
CCOc1ccc(C(=O)NC(=S)Nc2ccc(NC(=O)c3ccco3)cc2)cc1[N+](=O)[O-]	nt	nt	i	i	43.1	i
C[C@H]1CCCCO[C@H](CN(C)Cc2ccc(C(F)(F)F)cc2)[C@@H](C)CN([C@@H](C)CO)C(=O)c2cc(NS(=O)(=O)c3ccc(F)cc3)ccc2O1	i	i	nt	nt	i	68.1[16.7 µM]
CCCN(CC(=O)Nc1ccccc1OC)C(=O)c1cc(S(=O)(=O)NCc2ccccc2)ccc1C	i	i	i	i	i	i
O=C(/C=C/c1cccc([N+](=O)[O-])c1)c1ccc([N+](=O)[O-])o1	nt	i	i	i	i	55.8
COCC(=O)N1C[C@H](C)[C@@H](OC)CN(C)C(=O)c2cc(NS(C)(=O)=O)ccc2OC[C@H]1C	nt	nt	nt	nt	i	nt
CC(C)(C)S(=O)(=O)/C(C#N)=N/Nc1ccc(Cl)cc1	nt	nt	i	i	i	58
O=c1[nH]c2cc3c(cc2cc1C(c1nnnn1Cc1ccccc1)N1CCCc2ccccc21)OCO3 (stereo not given)	nt	nt	nt	nt	i	i
O=C(NC1CCCC1)N1CC2(C1)[C@@H](c1ccccc1)[C@@H](CO)N2S(=O)(=O)Cc1ccccc1	nt	nt	nt	nt	i	nt
CCCCNC(=S)N1CCn2cccc2C1c1ccc(F)cc1 (stereo not given)	nt	nt	i	i	i	58.1
COC(=O)N(C)C[C@H]1OCc2cn(nn2)CCCC(=O)N([C@H](C)CO)C[C@@H]1C	i	100	nt	nt	i	i
O=C(CCCN1C(=O)S/C(=C\c2ccccc2)C1=O)NNC(=O)c1ccccc1O	i	nt	i	i	i	71.2
O=C(CN(Cc1ccccc1)S(=O)(=O)c1ccc(F)cc1)NCCC1=CCCCC1	i	i	i	i	nt	109.3
Cc1ccc(-c2nn(-c3cc(N4CCNCC4)ccc3[N+](=O)[O-])c(=O)c3ccccc23)cc1	nt	nt	i	35	i	i
Cc1cccc(/C=C/C(=O)c2ccc([N+](=O)[O-])o2)c1	nt	i	i	i	i	i
COc1ccccc1OCCNS(=O)(=O)c1ccc2oc3ccccc3c2c1	nt	nt	i	i	i	57.6
CCC(=O)N1CC2(C1)[C@H](c1ccccc1)[C@@H](CO)N2C(=O)c1ccncc1	nt	nt	nt	nt	i	nt
COc1ccc(Cc2nnc(NC(=O)Cc3cccs3)s2)cc1OC	i	i	i	i	153	i
CC(=O)Nc1c(C(=O)C2CC2)oc2ccccc12	i	i	i	i	50	nt
Cn1nc(CC(=O)N2CCN(c3ccccc3)CC2)c2ccccc2c1=O	343.8	i	i	i	nt	i
COC(=O)c1sc(N)c(C(=O)OC)c1CSc1nnc(-c2ccccc2Cl)n1C	104	i	i	i	nt	i
Clc1ccc(C(c2nnnn2CCc2ccccc2)N2CCSCC2)cc1 (stereo not given)	i	i	i	i	nt	100
C[C@@H]1CCCCO[C@H](CN(C)S(=O)(=O)c2ccc(Cl)cc2)[C@H](C)CN([C@@H](C)CO)C(=O)c2cc(NC(=O)c3ccncc3)ccc2O1	i	i	nt	nt	i	i
COc1cc(OC)c(OC)cc1/C=N/n1c(C)nc2ccccc2c1=O	i	i	i	i	43	i
C[C@@H]1CN([C@H](C)CO)S(=O)(=O)c2ccc(-c3ccncc3)cc2O[C@H]1CN(C)C(=O)C1CCC1	i	nt	nt	nt	i	i
SMILES	miR122 inh	Cneo AK release	Rtt109 HAT inh	dFosB act	GSIS activator	Env fusion inh
COc1cc2c(cc1[N+](=O)[O-])n(C(C)C)c(=O)n2C(C)C	nt	nt	nt	i	58	i
Cc1ccc(-n2cc(CNCCCn3cccn3)c(-c3cccc(C)c3)n2)cc1	i	i	i	i	i	i
O=C(C[C@H]1CC[C@H](NS(=O)(=O)c2ccccc2)[C@@H](CO)O1)NCc1ccncn1	nt	i	nt	nt	i	i
Cn1c(=O)[nH]c(=O)c2c1nc(NC1CCCC1)n2Cc1ccccc1	i	i	i	i	46	i
O=C(CN1CCCC1)Nc1c(C(=O)C2CC2)oc2ccccc12	nt	nt	i	i	i	i
O=C(c1cc(Br)c(Br)s1)N1CCOCC1	nt	i	i	i	i	63
Cc1ccc(S(=O)(=O)N(C)C[C@@H]2Oc3ccc(NS(=O)(=O)c4ccc(Cl)cc4)cc3C(=O)N([C@@H](C)CO)C[C@H]2C)cc1	i	nt	nt	nt	i	63.7[16.7 µM]
CN(C)CCCN(C(=O)CCOc1ccccc1)c1nc2c(F)cccc2s1	nt	nt	98	i	99	i
COc1ccc(NC(=O)Nc2ccc3c(c2)CC(=O)N([C@@H](C)CO)C[C@H](C)[C@H](CN(C)S(=O)(=O)c2ccc(C)cc2)O3)cc1	nt	nt	nt	nt	i	nt
COc1ccc2c3c([nH]c2c1)[C@H](CO)N(C(=O)Nc1ccc(F)cc1)CC31CCN(Cc2nccs2)CC1	nt	nt	nt	nt	i	nt
COC(=O)CCn1nnc(-c2cccs2)n1	i	i	i	i	nt	i
O=C(CNC(=O)c1ccc2c(c1)OCO2)N/N=C/c1cc(Br)ccc1O	i	i	i	61.7	i	i
CC(C)CCCCCCCCCCCCC(=O)NCC(=O)NC1C(C)OC(Nc2ncnc3nc[nH]c23)C(O)C1O (stereo not given)	i	nt	i	68	nt	?
Cc1ccc(Cn2ncc3c(N4CCN(Cc5ccc(Cl)cc5)CC4)ncnc32)cc1	i	i	i	i	nt	96.5
Cc1ccccc1OC1C(=O)N(Cc2ccc3c(c2)OCO3)C1c1sccc1C (stereo not given)	157.9	nt	i	i	i	i
COc1ccc(OC)c(NS(=O)(=O)c2ccc(N3CCCC3=O)cc2)c1	120	i	i	i	i	nt
COc1ccc2c3c(n(C)c2c1)[C@@H](CO)N(Cc1cccc(Cl)c1)CC31CCN(C(=O)C2CC2)CC1	nt	nt	nt	nt	i	nt
Cc1noc(C)c1S(=O)(=O)Nc1ccc2c(c1)CC(=O)N([C@H](C)CO)C[C@H](C)[C@@H](CN(C)S(=O)(=O)c1cn(C)cn1)O2	i	110.4	nt	nt	i	i
Cn1c(SCC(=O)N2CCCC2=O)nc2ccccc2c1=O	i	i	i	i	nt	nt
CN1c2ccc(C3=CCCCC3)cc2[C@@H]2[C@@H](CCN2C(=O)C2CC2)[C@H]1CO	nt	nt	nt	nt	i	i
Fc1ccc(-c2cc3nc(-c4ccccc4)cc(N4CCN(CCN5CCOCC5)CC4)n3n2)cc1	i	i	nt	20	nt	i
C[C@@H]1CN([C@H](C)CO)C(=O)c2cc(-c3ccc(F)cc3)cnc2O[C@H]1CN(C)C(=O)c1ccncc1	i	nt	nt	nt	i	i
COc1ccc(-c2nn(-c3ccccc3)cc2C(=O)Nc2nccs2)cc1	i	i	i	i	nt	nt
COC(=O)C[C@H]1CC[C@H]2[C@@H](COc3ccc(NC(=O)Nc4ccc(C#N)cc4)cc3C(=O)N2C)O1	nt	nt	nt	nt	i	i
Cc1cc(Cl)c(S(=O)(=O)NCc2ccncc2)cc1OCC(N)=O	i	i	i	i	nt	i

Screening results deposited in PubChem BioAssay by Broad Institute.
